From ChEMBL document CHEMBL3808340, “Development of Novel 1,2,3,4-Tetrahydroquinoline Scaffolds as Potent NF-κB Inhibitors and Cytotoxic Agents” (ACS Med Chem Lett, 2016)

What was measured:
RAW264.7 = test: Inhibition of LPS-induced NFkappaB (unknown origin) transcriptional activity expressed in mouse RAW264.7 cells at 100 uM incubated for 16 hrs by SEAP based reporter gene assay relative to control; format: cell-based
[1] = Inhibition of LPS-induced NFkappaB (unknown origin) transcriptional activity expressed in mouse RAW264.7 cells incubated for 16 hrs by SEAP based reporter gene assay; format: cell-based; conditions: RAW264.7, 16 h
NCI-H23 = test: Cytotoxicity against human NCI-H23 cells after 72 hrs by sulforhodamine B assay; format: functional; conditions: NCI-H23, 72 h
Method in brief: (§1)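 Sulforhodamine B staining following the NCI (USA) protocol was used to estimate cell number indirectly in six human cancer lines. GI50 is the concentration giving a 50% decrease in net cell growth, reported as the mean of three experiments.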

ACHN = test: Cytotoxicity against human ACHN cells after 72 hrs by sulforhodamine B assay; format: functional; method in brief: as §1
MDA-MB-231 = test: Cytotoxicity against human MDA-MB-231 cells after 72 hrs by sulforhodamine B assay; format: functional; conditions: MDA-MB-231, 72 h; method in brief: as §1
[2] = Cytotoxicity against human PC3 cells after 72 hrs by sulforhodamine B assay; format: functional; conditions: PC-3, 72 h; method in brief: as §1
[3] = Cytotoxicity against human NUGC3 cells after 72 hrs by sulforhodamine B assay; format: functional; conditions: NUGC-3, 72 h; method in brief: as §1
[4] = Cytotoxicity against human HCT15 cells after 72 hrs by sulforhodamine B assay; format: functional; conditions: HCT-15, 72 h; method in brief: as §1

SMILES: O=C(Nc1cc(C(F)(F)F)cc(C(F)(F)F)c1)C1CCc2ccccc2N1C(=O)c1ccccc1Cl (stereo not given)
- inhibition (RAW264.7): 90%
- IC50 [1]: 23 µM
- GI50 (NCI-H23): 2.08 µM
- GI50 (ACHN): 4.7 µM
- GI50 (MDA-MB-231): 5.25 µM
- GI50 [2]: 8.04 µM
- GI50 [3]: 1.93 µM
- GI50 [4]: 4.05 µM

SMILES: COc1cc2c(cc1O)CCC(C(=O)Nc1ccccc1)O2 (stereo not given)
- inhibition (RAW264.7): 72%
- IC50 [1]: 53 µM

SMILES: COc1ccc(NC(=O)C2CCc3ccccc3N2)cc1 (stereo not given)
- inhibition (RAW264.7): > 100%
- IC50 [1]: 34 µM
- GI50 (NCI-H23): 55.7 µM
- GI50 (ACHN): 38 µM
- GI50 (MDA-MB-231): 51.4 µM
- GI50 [2]: 56.9 µM
- GI50 [3]: 51.9 µM
- GI50 [4]: 50.2 µM

SMILES: CCCCCCCCC(=O)N1c2ccccc2CCC1C(=O)Nc1ccccc1O (stereo not given)
- inhibition (RAW264.7): 22%
- GI50 (NCI-H23): 55.8 µM
- GI50 (ACHN): 65 µM
- GI50 (MDA-MB-231): 54.3 µM
- GI50 [2]: 45.2 µM
- GI50 [3]: 31.1 µM
- GI50 [4]: 38.4 µM

SMILES: O=C(Nc1cc(C(F)(F)F)cc(C(F)(F)F)c1)c1ccc2ccccc2n1
- GI50 (NCI-H23): 1.44 µM

SMILES: O=C(Nc1ccccc1O)c1ccc2ccccc2n1
- GI50 (NCI-H23): 87.5 µM

SMILES: O=C(Nc1ccccc1O)C1CCc2ccccc2N1C(=O)c1ccc(Cl)cc1 (stereo not given)
- inhibition (RAW264.7): 82%
- IC50 [1]: 20 µM
- GI50 (NCI-H23): 19.2 µM
- GI50 (ACHN): 19.6 µM
- GI50 (MDA-MB-231): 19.6 µM
- GI50 [2]: 25.1 µM
- GI50 [3]: 13.4 µM
- GI50 [4]: 20.2 µM

SMILES: O=C(Nc1ccc(O)cc1)c1ccc2ccccc2n1
- GI50 (NCI-H23): 102 µM

SMILES: CCCC(=O)N1c2ccccc2CCC1C(=O)Nc1ccccc1C(F)(F)F (stereo not given)
- inhibition (RAW264.7): 51%
- IC50 [1]: 95 µM
- GI50 (NCI-H23): > 70 µM
- GI50 (ACHN): > 70 µM
- GI50 (MDA-MB-231): > 70 µM
- GI50 [2]: > 70 µM
- GI50 [3]: > 70 µM
- GI50 [4]: > 70 µM

SMILES: O=C(Nc1ccccc1)C1CCc2ccccc2N1 (stereo not given)
- inhibition (RAW264.7): 85%
- IC50 [1]: 60 µM
- GI50 (NCI-H23): 97.1 µM
- GI50 (ACHN): 72.9 µM
- GI50 (MDA-MB-231): 108 µM
- GI50 [2]: 110 µM
- GI50 [3]: 59 µM
- GI50 [4]: 109 µM

SMILES: O=C(Nc1ccc(C(F)(F)F)cc1)C1CCc2ccccc2N1 (stereo not given)
- inhibition (RAW264.7): 79%
- IC50 [1]: 68 µM
- GI50 (NCI-H23): 25.8 µM
- GI50 (ACHN): 25 µM
- GI50 (MDA-MB-231): 24.2 µM
- GI50 [2]: 20.3 µM
- GI50 [3]: 18.6 µM
- GI50 [4]: 17.6 µM

SMILES: S=C(S)N1CCCC1 [PYRROLIDINE DITHIOCARBAMATE]
- IC50 [1]: 37.2 µM

SMILES: CC(=O)N1c2ccccc2CCC1C(=O)Nc1cc(C(F)(F)F)cc(C(F)(F)F)c1 (stereo not given)
- inhibition (RAW264.7): 85%
- IC50 [1]: 23 µM
- GI50 (NCI-H23): > 70 µM
- GI50 (ACHN): > 70 µM
- GI50 (MDA-MB-231): > 70 µM
- GI50 [2]: > 70 µM
- GI50 [3]: > 70 µM
- GI50 [4]: > 70 µM

SMILES: CCC(=O)N1c2ccccc2CCC1C(=O)Nc1ccccc1C(F)(F)F (stereo not given)
- inhibition (RAW264.7): 43%
- GI50 (NCI-H23): > 80 µM
- GI50 (ACHN): > 80 µM
- GI50 (MDA-MB-231): > 80 µM
- GI50 [2]: > 80 µM
- GI50 [3]: > 80 µM
- GI50 [4]: > 80 µM

SMILES: O=C(Nc1ccccc1C(F)(F)F)c1ccc2ccccc2n1
- GI50 (NCI-H23): > 90 µM

SMILES: O=C(Nc1cc(C(F)(F)F)cc(C(F)(F)F)c1)C1CCc2ccccc2N1C(=O)c1ccc(Cl)cc1 (stereo not given)
- inhibition (RAW264.7): 92%
- IC50 [1]: 20 µM
- GI50 (NCI-H23): 0.889 µM
- GI50 (ACHN): 2.57 µM
- GI50 (MDA-MB-231): 2 µM
- GI50 [2]: 4.23 µM
- GI50 [3]: 1.66 µM
- GI50 [4]: 2.22 µM

SMILES: CCCC(=O)N1c2ccccc2CCC1C(=O)Nc1cc(C(F)(F)F)cc(C(F)(F)F)c1 (stereo not given)
- inhibition (RAW264.7): 88%
- IC50 [1]: 20 µM
- GI50 (NCI-H23): 15 µM
- GI50 (ACHN): 13.9 µM
- GI50 (MDA-MB-231): 15.2 µM
- GI50 [2]: 18.6 µM
- GI50 [3]: 14.4 µM
- GI50 [4]: 21.9 µM

SMILES: O=C(Nc1ccccc1O)C1CCc2ccccc2N1C(=O)c1ccccc1Cl (stereo not given)
- inhibition (RAW264.7): 78%
- IC50 [1]: 20 µM
- GI50 (NCI-H23): 46.9 µM
- GI50 (ACHN): 44.2 µM
- GI50 (MDA-MB-231): 47.4 µM
- GI50 [2]: 60 µM
- GI50 [3]: 36.8 µM
- GI50 [4]: 44.9 µM

SMILES: O=C(Nc1cc(C(F)(F)F)cc(C(F)(F)F)c1)C1CCc2ccccc2N1C(=O)c1ccccc1 (stereo not given)
- inhibition (RAW264.7): 66%
- IC50 [1]: 29 µM
- GI50 (NCI-H23): 2.13 µM
- GI50 (ACHN): 2.92 µM
- GI50 (MDA-MB-231): 2.43 µM
- GI50 [2]: 3.5 µM
- GI50 [3]: 1.68 µM
- GI50 [4]: 3.54 µM

SMILES: O=C(Nc1cc(C(F)(F)F)cc(C(F)(F)F)c1)C1CCc2ccccc2N1C(=O)c1cccc(Cl)c1 (stereo not given)
- inhibition (RAW264.7): 68%
- IC50 [1]: 27 µM
- GI50 (NCI-H23): 0.42 µM
- GI50 (ACHN): 0.813 µM
- GI50 (MDA-MB-231): 1.19 µM
- GI50 [2]: 1.05 µM
- GI50 [3]: 0.56 µM
- GI50 [4]: 0.625 µM

SMILES: COc1cccc2c1C(=O)c1c(O)c3c(c(O)c1C2=O)C[C@@](O)(C(=O)CO)C[C@@H]3O[C@H]1C[C@H](N)[C@H](O)[C@H](C)O1 [DOXORUBICIN]
- GI50 (NCI-H23): 0.0726 µM
- GI50 (ACHN): 0.0995 µM
- GI50 (MDA-MB-231): 0.112 µM
- GI50 [2]: 0.0923 µM
- GI50 [3]: 0.125 µM
- GI50 [4]: 0.0854 µM

SMILES: O=C(Nc1ccccc1)c1ccc2ccccc2n1
- GI50 (NCI-H23): 108 µM

SMILES: CCCCCCCCC(=O)N1c2ccccc2CCC1C(=O)Nc1cc(C(F)(F)F)cc(C(F)(F)F)c1 (stereo not given)
- inhibition (RAW264.7): 58%
- IC50 [1]: 51 µM
- GI50 (NCI-H23): 3.23 µM
- GI50 (ACHN): 4.52 µM
- GI50 (MDA-MB-231): 7.53 µM
- GI50 [2]: 7.43 µM
- GI50 [3]: 2.23 µM
- GI50 [4]: 4.97 µM

SMILES: O=C(Nc1ccccc1C(F)(F)F)C1CCc2ccccc2N1 (stereo not given)
- inhibition (RAW264.7): > 100%
- IC50 [1]: 26 µM
- GI50 (NCI-H23): 56.8 µM
- GI50 (ACHN): 57.6 µM
- GI50 (MDA-MB-231): 45.5 µM
- GI50 [2]: 53.3 µM
- GI50 [3]: 39.3 µM
- GI50 [4]: 40.4 µM

SMILES: O=C(Nc1cc(C(F)(F)F)cc(C(F)(F)F)c1)C1CCc2ccccc2N1 (stereo not given)
- inhibition (RAW264.7): > 100%
- IC50 [1]: 26 µM
- GI50 (NCI-H23): 8.41 µM
- GI50 (ACHN): 8.19 µM
- GI50 (MDA-MB-231): 8.27 µM
- GI50 [2]: 8.12 µM
- GI50 [3]: 8.76 µM
- GI50 [4]: 8.7 µM

SMILES: O=C(Nc1ccc(C(F)(F)F)cc1)c1ccc2ccccc2n1
- GI50 (NCI-H23): > 90 µM

SMILES: CCCC(=O)N1c2ccccc2CCC1C(=O)Nc1ccccc1O (stereo not given)
- inhibition (RAW264.7): 41%
- GI50 (NCI-H23): 43.1 µM
- GI50 (ACHN): 50.6 µM
- GI50 (MDA-MB-231): 38 µM
- GI50 [2]: 72.5 µM
- GI50 [3]: 35.4 µM
- GI50 [4]: 58.3 µM

SMILES: COc1ccc(NC(=O)c2ccc3ccccc3n2)cc1
- GI50 (NCI-H23): 7.65 µM

SMILES: O=C(Nc1ccccc1C(F)(F)F)C1CCc2ccccc2N1C(=O)c1ccccc1 (stereo not given)
- inhibition (RAW264.7): 44%
- GI50 (NCI-H23): 6.34 µM
- GI50 (ACHN): 8.09 µM
- GI50 (MDA-MB-231): 5.29 µM
- GI50 [2]: 5.56 µM
- GI50 [3]: 8.12 µM
- GI50 [4]: 6.5 µM

SMILES: CC(=O)N1c2ccccc2CCC1C(=O)Nc1ccccc1O (stereo not given)
- inhibition (RAW264.7): 19%
- GI50 (NCI-H23): 65.7 µM
- GI50 (ACHN): 50.7 µM
- GI50 (MDA-MB-231): 89.6 µM
- GI50 [2]: 70.7 µM
- GI50 [3]: 49.7 µM
- GI50 [4]: 54.5 µM

SMILES: CC(=O)N1c2ccccc2CCC1C(=O)Nc1ccccc1C(F)(F)F (stereo not given)
- inhibition (RAW264.7): 32%
- GI50 (NCI-H23): > 80 µM
- GI50 (ACHN): > 80 µM
- GI50 (MDA-MB-231): > 80 µM
- GI50 [2]: > 80 µM
- GI50 [3]: > 80 µM
- GI50 [4]: > 80 µM

SMILES: CCC(=O)N1c2ccccc2CCC1C(=O)Nc1ccccc1O (stereo not given)
- inhibition (RAW264.7): 31%
- GI50 (NCI-H23): > 90 µM
- GI50 (ACHN): > 90 µM
- GI50 (MDA-MB-231): > 90 µM
- GI50 [2]: > 90 µM
- GI50 [3]: > 90 µM
- GI50 [4]: > 90 µM
